Laboratory results taken from the RNAGym collection of RNA variant scans (doi:10.1126/science.aae0568).
Fewer inactive variants are shown than the library holds.

B1: tRNA (parent)
chain: GUUCCGUUGGCGUAAUGGUAACGCGUCUCCCUCCUAAGGAGAAGACUGCGGGUUCGAGUCCCGUACGGAACG

Variants of: B1
Assay: yeast fitness relative to wild type (ratio to wild type); higher = fitter; tRNA-Arg(CCU), competitive growth, 37 C, YPD
Procedure, shortened: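 Amplicons of the tRNA-Arg(CCU) gene were sequenced, 100-nucleotide paired-end, from the start population and from each end population of a pooled yeast competition. The competition, in six parallel replicates, lasted 24 hours in YPD at 37°C. Fitness relative to wild type was calculated from changes in genotype frequencies. Genotypes had to have ≥ 100 starting reads, and estimates < 0.5 were set to 0.5.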

Variant	yeast fitness
GUUCCGUUGGCGUAGUGGUUACGCGUCUGCCUCCUAAGGAGAGGACUGCGGGUUCGAGUCCCGUACAGAACG	≤ 0.5
GUUCCGUUGGCGUACUGGUAACGCGUCUCCCUCCCAAGGAGAAGAGUGCGGGUUCGAGUCCCGUACGGAACG	0.67
GUUCCGUUGGCGUAGUGGUAACGCGUCUCCCUCCUAAGGAGAAGUCUGCGGGUUCGAGUCCCGUACGGAUCG	0.692
GUUCCGUUGGCGUACUGGUAACGCGUCUCCCUCCAAAGGAGAAGACUGCGGGUUCGAGUCCCGUACGGAACG	0.599
GUUCCGUUGGCGUAGUGGUAACGCGUCUCCCUCCUAAGGAGUAGACUGCGGGUUCGCGUCCCGUACGGAACG	0.532
GUUCCGUUGGCGUAGUGGUCACGCGUCUCCCUCCUAAGGAGAUGACUGCGGGUACGAGUCCCGUACGGAACG	≤ 0.5
GUUCCGUUGGCGUAGUGGUCACGCGUCUCCCUCCUAAGGAGAAGACUGCGGGUUCGAGUCCGGUACGGAACG	0.731
GUUCCGUUGGCGUAGUGGUAACGCGUCUCCCUCCUCAGGAGAAGACUGCGGGUUCGAGUCCCGUACGGAACG	0.515
GUUCCGUUGGCGUACUGGUAACGCGUCUCCCUCCUAAGGAGAAGACUGCGGGUUCGAGGCCCGUACGGAACG	0.673
GUUCCGUUGGCGUAGUGGUAACGCGUCUCCCUCCUAAGGAGCAGAAUGCGGGUUCGAGUCCCGUACGGAACG	≤ 0.5
GUUCCGUUGGCGUACUGGUAACGCGUCUCCCUCCUAAGGAGAAGACAGCGGGUUCGAGUCCCGUACGGAACG	1.09
GUUCCGUUGGCGUAGUGGUAACGCGUCUCCCUCCUAAGGAGCAGACUGCGGCUUCGAGUCCCGUACGGAACG	≤ 0.5
GUUCCGUUGGCGUACUGGUAACGCGUCUCCCUCCUAAGGAGAAGACAGCGGCUUCGAGUCCCGUACGGAACG	0.539
GUUCCGUUGGCGUAGUGGUAACGCGUCUCCCUCCUUAGGAGAAGACUGCGGGUUCGAGACCCGUACGGAACG	≤ 0.5
GUUCCGUUGGCGUAGUGGUCACGCGUCUCCCUCUUAAGGAGAAGACUGCGGGUUCGAGGCCCGUACGGAACG	0.705
GUUCCGUUGGCGUAGUGGUAACGCGUCUCCCUCCUAAGGAGAAGACUGCGGGUUCGCGUCCCGUACGGAACG	0.636
GUUCCGUUGGCGUACUGGUAACGCGUCUCCCUCCUAAGGAGAAGACCGCGGGUUCGAGUCCCGUACGGUACG	0.551
GUUCCGUUGGCGUAGUGGUAACGCGUCUCCCUCCUGGGGAGAAGACUGCGGGUUCGAGUCCCGUACGGAACG	0.624
GUUCCGUUGGCGUAGUGGUCACGCGUCUCCCUCCUAAGGAGAAGACUGCGGGUUCGAGUUCCGUACGGAACG	≤ 0.5

Variant	yeast fitness
GUUCCGUUGGCGUAGUGGUUACGCGUCUCCCUCCUAAGGAGAAGACUGCGGGUUCGAGUCCCGUACGAAACG	0.545
GUUCCGUUGGCGUACUGGUAACGCGUCUCCCUCCUAAGGAGAAGACUGCGGGGUCGAGUCCCGUACGGAACG	0.621
GUUCCGUUGGCGUAGUGGUAACGCGUCUCCCUCCUAAGGAGAUGACUGCGGGUUCGAGUGCCGUACGGAACG	≤ 0.5
GUUCCGUUGGCGUACUGGUAACGCGUCUCCCUCCUAAGGAGAAGACUGCGGGUUCGAGACACGUACGGAACG	0.698
GUUCCGUUGGCGUAGUGGUAACGCGUCUCCCUCCUAAGGUGAAGACUGCGGGUUCGAGUCCCGUACGGAACG	0.767
GUUCCGUUGGCGUACUGGUAACGCGUCUCCCUCCUAAGGAGAAGACGGCGGGUUCGAGUCCCGUACGUAACG	≤ 0.5
GUUCCGUUGGCGUAGUGGUAGCGCGUCUCCCUCCUAAGAAGAAGACUGCGGGUUCGAGUCCCGUACGGAACG	0.649
GUUCCGUUGGCGUACUGGUAACGCGUCUCCCUCCCAAGGAGAAGACCGCGGGUUCGAGUCCCGUACGGAACG	≤ 0.5
GUUCCGUUGGCGUACUGGUAACGCGUCUCCCUCCUAAGGAGAAGACGGCGGCUUCGAGUCCCGUACGGAACG	≤ 0.5
GUUCCGUUGGCGUAGUGGUAACGCGUCUCCCUCCUAUGGCGACGACUGCGGGUUCGAGUCCCGUACGGAACG	≤ 0.5
GUUCCGUUGGCGUAGUGGUAACGCGUCUCCCUCCUCAGGAGAAGACUGCGGGUUCGAGUCCCGUACCGAACG	≤ 0.5
GUUCCGUUGGCGUAGUGGUAACGCGUCUCCCUCCUAAGGAGCAGACUGCGCGUUCGAGUCCCGUACCGAACG	≤ 0.5
GUUCCGUUGGCGUAGUGGUAACGCGUCUCCCUCCUGAGGAGAAGACUGCGGGUUCUAGUCCUGUACGGAACG	≤ 0.5
GUUCCGUUGGCGUACUGGUAACGCGUCUCCCUCCUAAGGAGAAGACAGCGGGUUCGAGUCCCGUCCGGAACG	0.561
GUUCCGUUGGCGUACUGGUAACGCGUCUCCCUCCUAAGGAGAAGACUGCGGGUGCGAGUCCCGUACGGAACG	0.537
GUUCCGUUGGCGUAGUGGUAACGCGUCUCCCUCCUAAGGAGUAGACUGCGGGUUCGAGUCCCGUACGGAACG	0.971
GUUCCGUUGGCGUAGUGGUAACGCGUCUCCCUCCUAAGGAGGAGACUGCGGGUUCGAGUCUCGUACGGAACG	0.579
GUUCCGUUGGCGUAGUGGUACCGCGUCUCCCUCCUAAGGAGAAGACUGCGGGUUCGAGUCCCGUACGGAACG	0.709
GUUCCGUUGGCGUAGUGGUAACGCGUCUCCCUCCUAAGGAGAAGUCUGCGGGUUCGAGUCCCGUACGGAACG	0.987
